# Results: PMC5080318 (Cancer Chemotherapy and Pharmacology, 2016)
# Like-named read-outs stand apart in the source and are kept apart here. Marks after values point to notes of the source that are not given here.
# Assays:
# [1] = test system: solid tumors and hematological malignancies; conditions: cited from earlier work; for antitumor activity: phase I trials, solid tumors and hematological malignancies
# [2] = test system: acute myeloid leukemia (AML); conditions: cited from earlier work; for complete response rate / febrile neutropenia / stomatitis: randomized phase II trial, elderly patients with AML
# [3] = test system: patients with advanced solid tumors; experiment: phase I dose escalation: DLT and MTD; assay type: in vivo
# [4] = phase I pharmacokinetics, plasma and urine; assay type: in vivo, human; conditions: for mean terminal half-life: range over doses
# [5] = test system: caspase-cleaved cytokeratin-18 (CK-18); experiment: plasma caspase-cleaved CK-18; assay type: in vivo, human; conditions: both schedules
# Summary of the method: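 Plasma was drawn pre-dose and at 48, 72 and 120 h after the first two 24-h IV infusions in each schedule: Days 1 and 15 of a 4-week cycle, or Day 1 of a 3-week cycle. Further samples were taken pre-dose and at 120 h post-dose up to Cycle 6. Caspase-cleaved CK-18 was quantified by validated ELISA.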
# [6] = test system: advanced solid tumors; experiment: antitumor activity; assay type: in vivo, human
# [7] = test system: patients with advanced solid tumors; conditions: in vivo
# [8] = test system: phosphorylated histone H3 (pHH3); conditions: in vitro; cited from earlier work
# [9] = test system: tumor cell lines; conditions: 48 h following treatment; cited from earlier work
# [10] = test system: xenograft models of human non-small cell lung cancer, colon carcinoma, and pancreas carcinoma; conditions: cited from earlier work
# [11] = test system: HCT 116 colorectal cancer model; conditions: preclinical models; ref Boehringer Ingelheim; data on file; cited from earlier work
# [12] = test system: alpha-1-acid glycoprotein (AGP); conditions: preclinical; ref Boehringer Ingelheim, data on file; cited from earlier work
# [13] = test system: patients with advanced solid tumors; experiment: phase I safety: adverse events
# [14] = test system: patients with advanced solid tumors; conditions: cited from earlier work
smiles,measurement,setting,value
CO[C@@H](C(=O)N1Cc2n[nH]c(NC(=O)c3ccc(N4CCN(C)CC4)cc3)c2C1)c1ccccc1 [danusertib],clinical activity,[1]; advanced hematological malignancies,promising clinical activity
same,clinical activity,[1]; phase I/II studies in advanced solid tumors,limited activity
"Nc1ccn([C@@H]2O[C@H](CO)[C@@H](O)[C@@H]2O)c(=O)n1 [LDAC, cytosine arabinoside]",complete response rate,[2],11.5%
same,febrile neutropenia,[2],19%
same,stomatitis,[2],15%
COc1cc(Nc2ncc3c(n2)-c2ccc(Cl)cc2C(c2c(F)cccc2OC)=NC3)ccc1C(=O)O [alisertib],clinical activity,"[1]; phase II study, preliminary evidence",durable disease control in multiple cancer types
CC(C)NC(=O)[C@H]1CCC[C@H]1Nc1nc(Nc2ccc(C(=O)N(C)C3CCN(C)CC3)cc2)ncc1C(F)(F)F [BI 811283],Patients with DLT,"[3]; schedule A, 5 mg, n 3, first cycle",0
same,Patients with DLT,"[3]; schedule A, 10 mg, n 7, first cycle",1
same,Patients with DLT,"[3]; schedule A, 13.5 mg, n 3, first cycle",0
same,Patients with DLT,"[3]; schedule A, 18 mg, n 3, first cycle",0
same,Patients with DLT,"[3]; schedule A, 24 mg, n 4, first cycle",0
same,Patients with DLT,"[3]; schedule A, 32 mg, n 3, first cycle",0
same,Patients with DLT,"[3]; schedule A, 43 mg, n 5, first cycle",0
same,Patients with DLT,"[3]; schedule A, 58 mg, n 3, first cycle",0
same,Patients with DLT,"[3]; schedule A, 78 mg, n 7, first cycle",1
same,Patients with DLT,"[3]; schedule A, 105 mg, n 6, first cycle",1
same,Patients with DLT,"[3]; schedule A, 125 mg (MTD), n 16 incl. expansion cohort, first cycle",1
same,Patients with DLT,"[3]; schedule A, 140 mg, n 3, first cycle",2
same,maximum tolerated dose (MTD),[3]; schedule A: 24-h infusion Days 1 and 15 of a 4-week cycle,125 mg
same,Patients with DLT,"[3]; schedule B, 13.5 mg, n 3, first cycle",0
same,Patients with DLT,"[3]; schedule B, 18 mg, n 3, first cycle",0
same,Patients with DLT,"[3]; schedule B, 24 mg, n 3, first cycle",0
same,Patients with DLT,"[3]; schedule B, 32 mg, n 4, first cycle",0
same,Patients with DLT,"[3]; schedule B, 43 mg, n 3, first cycle",0
same,Patients with DLT,"[3]; schedule B, 58 mg, n 3, first cycle",0
same,Patients with DLT,"[3]; schedule B, 78 mg, n 3, first cycle",0
same,Patients with retrospectively identified potential DLT,"[3]; schedule B, 105 mg, n 6",2
same,Patients with DLT,"[3]; schedule B, 105 mg, n 6, first cycle",1^c
same,Patients with retrospectively identified potential DLT,"[3]; schedule B, 125 mg, n 3",1
same,Patients with DLT,"[3]; schedule B, 125 mg, n 3, first cycle",0^c
same,Patients with DLT,"[3]; schedule B, 150 mg, n 3, first cycle",0
same,Patients with retrospectively identified potential DLT,"[3]; schedule B, 180 mg, n 3",1
same,Patients with DLT,"[3]; schedule B, 180 mg, n 3, first cycle",0^c
same,Patients with DLT,"[3]; schedule B, 230 mg, second cohort n 3 (after 300 mg), first cycle",0
same,Patients with DLT,"[3]; schedule B, 270 mg, n 5, first cycle",2
same,Patients with DLT,"[3]; schedule B, 300 mg, n 3, first cycle",2
same,maximum tolerated dose (MTD),[3]; schedule B: 24-h infusion Day 1 of a 3-week cycle,230 mg
same,exposure to total BI 811283 (bound and unbound) in patients with higher AGP plasma concentrations,"[4]; human, in vivo",trend toward increased exposure
same,time to maximum plasma concentration after start of infusion,"[4]; human, in vivo, iv",20 to 24 h
same,Cmax and AUC0–∞ versus dose,[4]; in vivo,increased in a dose-dependent manner
same,fraction excreted in urine,[4]; in vivo,4 to 12 % of the administered dose
same,time after end of infusion in which most of the compound was eliminated,[4]; in vivo,≤ 6 h
same,mean terminal half-life,[4]; schedule A,11.4 to 30.5 h
same,mean terminal half-life,[4]; schedule B,10.1 to 27.0 h
same,level of caspase-cleaved CK-18 in plasma after infusion,[5],no consistent trend
same,"best overall response SD, share of patients",[6]; both treatment schedules,approximately 30%
same,objective response,[6]; either treatment schedule,No patients
same,"drug-related Alopecia, grade All",[7],11 (17.5) n (%)
same,"drug-related Fatigue, grade ≥3",[7],1 (1.7) n (%)
same,"drug-related Nausea, grade ≥3",[7],1 (1.6) n (%)
same,"drug-related alopecia, patients",[7],19.8%
same,"drug-related decreased appetite, patients",[7],14.9%
same,"drug-related diarrhea, patients",[7],16.5%
same,"drug-related fatigue, patients",[7],31.4%
same,"drug-related leukopenia, patients",[7],28.9%
same,"drug-related nausea, patients",[7],24.0%
same,"drug-related neutropenia, patients",[7],33.1%
same,time of treatment until pHH3 was reduced,[8],≤ 1 h
same,"polyploidy, share of cells",[9],up to 80%
same,pHH3 in xenograft models,[10]; marker of Aurora B kinase inhibition,decrease in pHH3
same,effect on tumor growth in xenograft models,[10]; tumor regression in some cases,dose-dependent inhibition of tumor growth
same,antitumor activity of weekly and 2-weekly 24-h continuous infusion,[11],similarly strong antitumor activity
same,protein binding,[12],dependent on the plasma concentrations of alpha-1-acid glycoprotein (AGP)
same,deaths considered related to the study treatment,[13]; 22 patients with fatal AEs,None
same,"drug-related Alopecia, grade All","[13]; Schedule B, Total (N = 58)",12 (20.7) n (%)
same,patients with SAEs regarded as drug related,[13]; all patients,Thirteen
same,patients with fatal AEs,"[13]; all patients, n = 22",18.2%
same,patients with serious AEs (SAEs),"[13]; all patients, n = 61",50.4%
same,drug-related SAE febrile neutropenia,"[13]; all patients, most common drug-related SAE",seven
same,patients with SAEs regarded as drug related,"[13]; schedule A, n = 3",4.8%
same,patients with fatal AEs,"[13]; schedule A, n = 10",15.9%
same,patients with serious AEs (SAEs),"[13]; schedule A, n = 33",52.4%
same,patients with SAEs regarded as drug related,"[13]; schedule B, n = 10",17.2%
same,patients with fatal AEs,"[13]; schedule B, n = 12",20.7%
same,patients with serious AEs (SAEs),"[13]; schedule B, n = 28",48.3%
O=C(Nc1c[nH]nc1-c1nc2ccc(CN3CCOCC3)cc2[nH]1)NC1CC1 [AT9283],antitumor activity,[1],limited antitumor activity
CCN(CCCOc1ccc2c(Nc3cc(CC(=O)Nc4cccc(F)c4)n[nH]3)ncnc2c1)CCOP(=O)(O)O [barasertib],response rate,"[2]; in combination with low-dose cytosine arabinoside (LDAC), AML",45%
same,hematological response rate,"[2]; monotherapy, phase I/II trials, AML",19–25%
same,complete response rate,[2],35.4%
same,febrile neutropenia,[2],67%
same,stomatitis,[2],71%
same,clinical activity,[1]; advanced solid tumors,limited activity in solid tumors
O=C(O)c1ccc(Nc2ncc3c(n2)-c2ccc(Cl)cc2C(c2c(F)cccc2F)=NC3)cc1 [MLN8054],dose-limiting toxicities,[14],DLTs of liver enzyme elevations were observed
CC(=O)NCC(=O)N1[C@@H]2CC[C@H]1c1ccc(Nc3ncc(C(F)(F)F)c(NC4CCC4)n3)cc12 [PF-03814735],antitumor activity,[1],limited antitumor activity
